# In ChEMBL document CHEMBL4513216, “Probing the Open Global Health Chemical Diversity Library for Multistage-Active Starting Points for Next-Generation Antimalarials” (ACS Infect Dis, 2020):
# Experiment: Toxicity liver stage against HepG2, at 10uM
# Format: cell-based
# Parameters: test concentration 10 uM, cell line HepG2-A16-CD81EGFP
# Settings: human, HepG2-A16-CD81EGFP cells; read-out: INHIBITION
# How it was run: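 Uninfected HepG2-A16-CD81EGFP cells, 3 × 10^3 per well, 1536-well, plated on prespotted compound at 10 μM final, parasite-free screening media added to match infected plates; puromycin 10 μM positive, DMSO 0.5% negative; run in parallel with 48 h PbLuc assay at 37 °C, 5% CO2; viability by CellTiter-Glo luminescence, normalized to controls.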
row,Structure (SMILES),cytotoxicity at 10 µM [%]
1,CN(C)c1ccc(-c2nnc([C@H]3CCN(C4CCCCC4)C3)o2)cc1,0.174
2,CNC(=O)C(C)(C)N1CCC[C@H]1C(=O)NC(C)(C)C,-2.63
3,COc1ccc(-c2noc([C@@H]3C[C@H](NC(=O)NC(C)C)CN3C)n2)cc1,-1.47
4,CS(=O)(=O)c1ccc(CN2C[C@@H]3OCC(=O)N(CC(N)=O)[C@@H]3C2)cc1,2.67
5,CSc1ccccc1NC(=O)C1CN(C(=O)c2ccc3c(c2)OCO3)C1,-12.3
6,Cc1nc(CN2CCC23CCN(C(=O)c2ccncc2)CC3)cs1,0.933
7,O=C([C@H]1CCS(=O)(=O)[C@@H]2CN(Cc3ccc(F)cc3)C[C@H]12)N1CCCC1,2.96
8,CC(C)CNC(=O)[C@H]1CCS(=O)(=O)[C@@H]2CN(Cc3cccnc3)C[C@H]12,-2.36
9,CCOCc1ncn2c1CN(C(=O)Nc1ccccc1CC)CC2,7.45
10,O=C(Nc1ccc(F)cc1F)Nc1c[nH]c(=O)[nH]c1=O,-3.55
11,CCn1cc(CNC(=O)CC(C)C)cn1,4.18
12,Cc1nc(N2CCN(C(=O)c3ccccn3)CC2)c2c(n1)c(C)nn2C,5.06
13,N#CCC1CC(c2ccc(F)cc2)=NO1 (stereo not given),-2.37
14,CCn1cc(CN(C)S(=O)(=O)c2cc(Cl)ccc2Cl)cn1,8.6
15,O=C1CC(c2ccccc2)c2snc(C(=O)O)c2N1 (stereo not given),-5.02
16,Cc1c(CN2CCCC2c2cncc(CN3CCCC3)n2)cnn1C (stereo not given),-1.15
17,CC(C)NC(=O)[C@@H]1CN(C)C[C@]12COc1ccc(F)cc1C2=O,2.17
18,CN(C)C(=O)c1cn[nH]c1C1(C)CCN(c2ncccn2)CC1,5.88
19,Cc1nn(C)cc1-c1cc(C(=O)NCC(C)(C)c2ccccc2F)n[nH]1,6.82
20,NC(=O)C1(c2cnccn2)CCCN1C(=O)Cc1ccsc1 (stereo not given),1.54
21,O=C(C1CCOC1)N1Cc2ccccc2OC2(CCOCC2)C1 (stereo not given),1.32
22,CC(O)c1cn(Cc2cccc(C(F)(F)F)c2)nn1 (stereo not given),14.1

row,Structure (SMILES),cytotoxicity at 10 µM [%]
1,CN(CC1CCOC1)c1ncc(Br)cn1 (stereo not given),4.23
2,Cc1ccc(S(=O)(=O)NC(=O)CCc2ccccc2)cc1N(C)C,-0.31
3,CC(c1cccnc1)N(C)S(C)(=O)=O (stereo not given),-5.21
4,CCn1cnnc1CCNC(=O)c1ccc(F)c(Br)c1,5.36
5,COc1ccccc1C(=O)NCc1n[nH]c(C)n1,-0.519
6,NC(=O)CC1CCN(S(=O)(=O)N2CCCC2c2ccco2)CC1 (stereo not given),3.82
7,CCc1oc(C(=O)N[C@@H]2c3ccccc3C[C@@H]2O)cc1C,0.243
8,CCOCCCNC(=O)N(C)Cc1ccc(SC)c(OC)c1,-5.41
9,Cc1cccc(NCCOc2cccc(C#N)c2)c1C(N)=O,-3.59
10,CC(C)n1nc2c(cc1=O)CN(CCOc1ccccc1C#N)CC2,13.7
11,Cc1ccsc1CN(C)C(=O)C1CCCN(C(N)=O)C1 (stereo not given),5.09
12,Cc1nccn1CCCNc1nccnc1C#N,-7.21
13,CCOCCC(=O)Nc1ccnn1-c1ccc(Cl)cc1,-12.6
14,Cc1ccc(C(=O)NS(=O)(=O)Cc2ccon2)c(C)c1,-3.16
15,CC(=O)c1ccc(-n2c(C)cn(CCC(=O)NC(N)=O)c2=O)cc1,14.3
16,Cc1cc(C(C)(O)CNC(=O)c2ccc(Br)o2)c(C)o1 (stereo not given),-0.159
17,Cc1nncn1CCNC(=O)C(C)(C)c1cccc(F)c1,5.73
18,O=C(NCCNC(=O)N1CCC(c2ccccc2)C1)C1CC1 (stereo not given),-3.08
19,CCN(CC)C(CNS(=O)(=O)c1ccc(C(=O)NC)cc1)c1ccco1 (stereo not given),4.62
20,CC(C)C[C@@H](C(N)=O)n1cc(-c2cncnc2)nn1,3.28
21,CNc1ccnc(N2CCC(c3nnc(CN4CCCC4)n3C)CC2)n1,0.715
22,O=C(NCCCOc1cccnc1)c1cn(Cc2ccccc2F)nn1,1.03

row,Structure (SMILES),cytotoxicity at 10 µM [%]
1,CCCN1CCC(Cc2noc(-c3ncccc3C)n2)CC1,0.0119
2,Cc1cccc(CN2C[C@@H](CN3CCCN(C)CC3)C[C@H](CO)C2)n1,2.04
3,Cc1nn(C(C)C)c(C)c1CN1CCC(c2cc(C(C)C)n[nH]2)CC1,1.34
4,Cc1nc2ccccn2c1CN1C[C@@H](CN2CCOCC2)[C@@H](CO)C1,1.73
5,CCc1ocnc1C(=O)N1CCOC(CCCC(C)C)C1 (stereo not given),4.29
6,CC(NC(=O)CCCc1ccc(Cl)cc1)c1n[nH]c(=O)[nH]1 (stereo not given),3.26
7,Cc1cc(=O)c2ccccc2n1CC1CCNC1 (stereo not given),5.98
8,COc1ccccc1OCCCN1CCNC1=O,1.5
9,O=C(c1ccnc(N2CCOC(C(F)(F)F)C2)c1)N1CCOCC1 (stereo not given),2.52
10,Cc1ccccc1C(C(=O)N(C)Cc1cnn(C)c1)N(C)C (stereo not given),-0.837
11,O=C(Cn1ccc2ccccc21)NCc1cc(N2CCOCC2)ncn1,4.44
12,O=C(NCc1ccc2c(c1)CCCO2)c1cn2c(n1)CNCC2,-15.7
13,CC(C)C1CN(S(=O)(=O)N(C)C)CCCN1Cc1ccc(F)cc1 (stereo not given),5.17
14,Cc1cccnc1[C@H](C)Nc1nc(-c2cccnc2)nc2c1CNC2,-8.52
15,O=C(c1cnnn1-c1ccccc1)N1CCCC(c2ccn[nH]2)C1 (stereo not given),-2.75
16,CN(Cc1ccc2nsnc2c1)CC1(O)CNCCOC1 (stereo not given),-5.03
17,CN(C)C(=O)c1nc(CN2C(=O)OC[C@@H]2c2ccccc2)no1,-1.95
18,COc1ccc(F)cc1C(C(=O)O)N1CCCN(C2CCCC2)CC1 (stereo not given),-8.63
19,CN(C(=O)Cc1ccn(C)c1)C1CCCN(C2Cc3ccccc3C2)C1 (stereo not given),4.77
20,O=C(c1cn(CC(=O)N2CCc3[nH]cnc3C2)c2ccccc12)C1CC1,10.2
21,CN[C@@H](CO)C(=O)NCc1cc2n(n1)CCCN(C1CCCCC1)C2,-3.14
22,CC(Cn1ccnc1)NCc1n[nH]c2c1CCC2 (stereo not given),6.07

row,Structure (SMILES),cytotoxicity at 10 µM [%]
1,CSCCCN1C[C@H](NC(=O)c2cnn(C)c2)[C@@H](C2CC2)C1,4.43
2,CCN(CC)C1CCN(C(=O)c2cc(CC(C)C)nn2CC)C1 (stereo not given),-7.74
3,O=C(O)C1c2nc[nH]c2CCN1Cc1ccccc1-c1ccccc1 (stereo not given),-10.5
4,CC(C)[C@H]1CN(c2ccnc(N)n2)C[C@@H]1NC(=O)C1(C#N)CCOCC1,-2.8
5,Cc1cnn(C2(C(=O)O)CCN(c3ccncc3F)CC2)c1,-1.94
6,COc1ccccc1OC1CCN(C(=O)c2cnc(C)s2)CC1,-19.2
7,CC(C)(C)c1ccc(C(=O)C2CCCN(C(=O)CNS(C)(=O)=O)C2)cc1 (stereo not given),4.1
8,O=C(CN1CCOc2ccccc2C1)NCc1cc2n(n1)CCCNC2,8.1
9,CC(COc1ccccc1)NCc1cn2ccccc2n1 (stereo not given),16.6
10,Cc1ccccc1SC1CCN(C(=O)C2CNC(=O)N2)CC1 (stereo not given),-2.22
11,Cc1nc(C2CCN(C(=O)c3cccnc3)CC2)c2sccn12,-5.35
12,CCCc1noc(CNc2ccc(C(=O)N3CCCC3)cc2C)n1,-2.83
13,Cc1ccc(F)c(NS(=O)(=O)c2cc(C(=O)O)oc2C)c1,-3.52
14,CC(C)CCC(C)NC(=O)CN1C=Nc2ccccc2S1(=O)=O (stereo not given),-1.64
15,CC(Cn1cccn1)NCc1nc(-c2ccco2)no1 (stereo not given),-2.66
16,NS(=O)(=O)c1ccc(C(=O)N2CCCC2c2ccccc2)o1 (stereo not given),-6.48
17,CCn1ccnc1CN1CCN(CC(O)CN2CCOCC2)CC1 (stereo not given),-7.83
18,Cc1ncsc1C(=O)NCc1ccnc(N2CCN(C)CC2)c1,-6.92
19,COc1ccccc1NC(=O)NCC(O)c1ccc(F)cc1F (stereo not given),4.1
20,O=C1NCC(C(=O)Nc2ncc(Cc3cccc(F)c3)s2)N1 (stereo not given),-2.45
21,CCN(Cc1c(F)cccc1F)Cn1nc(C)c2c(C)onc2c1=O,-1.52
22,Cc1nccn1CCCC(=O)N1CCC(N(C)c2cccnn2)CC1,-13.4

row,Structure (SMILES),cytotoxicity at 10 µM [%]
1,Cc1nn(C)c(C)c1C1CCCN1C(=O)c1nccnc1N (stereo not given),-3.08
2,CCN1CCOC(CNCc2ccccc2OCC(=O)N(C)C)C1 (stereo not given),-15.4
3,Cc1cc(NC(=O)CCN(CC2CCOC2)C2CC2)no1 (stereo not given),-0.794
4,c1cnnc(N2CCCC2CNc2nc3ccccc3o2)c1 (stereo not given),-2.96
5,CS(=O)(=O)Cc1ccc(CNC(=O)c2cccnc2O)cc1,0.481
6,CN(Cc1nnc2n1CCC2)C(=O)Cc1ccc2c(c1)OCCO2,-7.86
7,CCn1cnnc1C1CCN(C(=O)C(OC)c2ccccc2)CC1 (stereo not given),5.25
8,CSCC[C@H](N)c1nnc(SCc2cc(C)ccc2C)o1,0.0308
9,O=C(c1ncccn1)N1CCC2(CC1)COC(COc1ccccn1)C2 (stereo not given),-1.96
10,CN(C)C(=O)COCC1CN(Cc2ccoc2)Cc2ncn(C)c21 (stereo not given),5.99
11,Cc1ccc(C2(CN3CCN(Cc4cnc(C)n4C)CC3)CC2)cc1,-3.99
12,O=S1(=O)NC[C@H]2CCN(Cc3ccccc3)CC[C@H]21,-10.5
13,COc1ccc(CN2CCC3(CC2)NC(=O)CC3c2cnn(C)c2)cc1 (stereo not given),0.424
14,CC(=O)N1C[C@H]2CCCC(N3CCN(c4ncccn4)CC3)[C@H]2C1 (stereo not given in full),9.46
15,COc1cc(CNC(C)Cn2cccn2)cc2c1OCO2 (stereo not given),1.58
16,CN(C)CCOCc1cncc2c1CCN(C1CCOCC1)C2,4.62
17,Cc1cccc(CN2CCC3(CCCN(C(=O)c4ccsc4)C3)C2=O)n1 (stereo not given),-1.14
18,N#Cc1ccccc1C(=O)N1C[C@@H]2CC[C@H]1CN(c1ncccn1)C2,2.43
19,CCOC(=O)N1C[C@@H]2CC[C@H]1CN(Cc1ccccc1)C2,2.7
20,CCCn1cc(Cl)c(C(=O)N2C[C@H]3CC(OC)C[C@H]3C2)n1 (stereo not given in full),0.19
21,CS(=O)(=O)N1C[C@H]2CC[C@@H](C1)N(C(=O)CCn1cnc3ccccc31)C2,4.11
22,CC(C)=CCN1C(=O)[C@@H]2CC[C@H]1CN(c1ncccc1F)C2,9.72
